Assay results from different studies.
Lines come from different studies, so protocols differ.
Target: Serine/threonine-protein kinase pim-1 (PIM1, Homo sapiens, UniProt P11309)

| SMILES | effect on | mode | method | concentration | measurement | result |
| --- | --- | --- | --- | --- | --- | --- |
| CC#CC(=O)N1CCC[C@H]1c1nc(-c2ccc(C(=O)Nc3ccccn3)cc2)c2c(N)nccn12 | enzyme activity | inhibitor |  | 1 µM | inhibition | 0% |
| N#Cc1ccc(NC(=O)Nc2ccccc2)cc1 | cell-free assay |  | competition with immobilised ligand | 25 µM | remaining binding | 87% |
| CN1CCN(C(=O)c2ccc(NC(=O)Nc3ccc(N(C)c4ccnc(Nc5ccc(CS(C)(=O)=O)cc5)n4)cc3)cc2)CC1 | binding |  |  | 1 µM | remaining binding | 100% |
| C#Cc1cnc(Nc2ccnc(CO)c2)nc1Nc1ccccc1S(C)(=O)=NC#N (centres unmarked) | cell-free assay |  |  | 1 µM | remaining signal | 87% |
| CC(C)S(=O)(=O)c1ccc2nccc(Nc3ccc4sc(C5CCCC5)nc4c3)c2c1 | enzyme activity | inhibitor |  | 1 µM | activity vs control | 101% |
| C[C@H]1CC[C@H](n2c3cnccc3c3cnc(Nc4ccc5c(n4)CCN(C(=O)CO)C5)nc32)CC1 | cell-free assay |  |  | 1 µM | remaining signal | 59% |
| COc1ccc2oc(-c3ccc4nc(N)oc4c3)c/c(=N\c3ccccc3NC(=O)CCN)c2c1 | binding |  |  | 1 µM | remaining binding | 119% |
| CCCCC(=O)Nc1ccc(-c2ccc3ncn(CCC)c(=O)c3c2)cn1 | binding |  | competition with immobilised ligand | 0.5 µM | remaining binding | 100% |
| C=CC(=O)N1CCC([C@@H]2CCNc3c(C(N)=O)c(-c4ccc(Oc5ccccc5)cc4)nn32)CC1 | enzyme activity | inhibitor |  | 1 µM | inhibition | 6% |
| C1=C/COCc2cc(ccc2OCCN2CCCC2)Nc2nccc(n2)-c2cccc(c2)COC/1 | binding |  |  | 0.1 µM | remaining binding | 100% |
| CC(=O)ON=C1C=CC(=C(C#N)c2ccccc2)C=C1 | enzyme activity | inhibitor | ADP detection | 20 µM | activity vs control | 102% |
